Legend:
[1] = target: T1, Xanthine dehydrogenase/oxidase (Homo sapiens, UniProt P47989); experiment: Inhibition of XOD at 125 uM relative to control
[2] = target: T1, Xanthine dehydrogenase/oxidase; experiment: Inhibition of XOD at 25 uM relative to control
[3] = Cytotoxicity against CD mouse macrophages assessed as cell viability at 50 uM by trypan blue exclusion test; assay type: cell-based, Macrophage; settings: read-out: Activity
[4] = test system: Macrophage; experiment: Radical scavenging activity in CD mouse macrophages assessed as inhibition of superoxide anion generation at 25 uM relative to control; assay type: functional
In short: (§1)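 Superoxide anion (O2•-) generation was measured in macrophage cells stimulated with the tumor promoter 12-O-tetradecanoylphorbol-13-acetate (TPA), and test samples were evaluated for suppression of this TPA-induced generation.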

[5] = test system: Macrophage; experiment: Radical scavenging activity in CD mouse macrophages assessed as inhibition of superoxide anion generation at 50 uM relative to control; assay type: functional; in short: as §1

T1 sequence (P47989 whole entry): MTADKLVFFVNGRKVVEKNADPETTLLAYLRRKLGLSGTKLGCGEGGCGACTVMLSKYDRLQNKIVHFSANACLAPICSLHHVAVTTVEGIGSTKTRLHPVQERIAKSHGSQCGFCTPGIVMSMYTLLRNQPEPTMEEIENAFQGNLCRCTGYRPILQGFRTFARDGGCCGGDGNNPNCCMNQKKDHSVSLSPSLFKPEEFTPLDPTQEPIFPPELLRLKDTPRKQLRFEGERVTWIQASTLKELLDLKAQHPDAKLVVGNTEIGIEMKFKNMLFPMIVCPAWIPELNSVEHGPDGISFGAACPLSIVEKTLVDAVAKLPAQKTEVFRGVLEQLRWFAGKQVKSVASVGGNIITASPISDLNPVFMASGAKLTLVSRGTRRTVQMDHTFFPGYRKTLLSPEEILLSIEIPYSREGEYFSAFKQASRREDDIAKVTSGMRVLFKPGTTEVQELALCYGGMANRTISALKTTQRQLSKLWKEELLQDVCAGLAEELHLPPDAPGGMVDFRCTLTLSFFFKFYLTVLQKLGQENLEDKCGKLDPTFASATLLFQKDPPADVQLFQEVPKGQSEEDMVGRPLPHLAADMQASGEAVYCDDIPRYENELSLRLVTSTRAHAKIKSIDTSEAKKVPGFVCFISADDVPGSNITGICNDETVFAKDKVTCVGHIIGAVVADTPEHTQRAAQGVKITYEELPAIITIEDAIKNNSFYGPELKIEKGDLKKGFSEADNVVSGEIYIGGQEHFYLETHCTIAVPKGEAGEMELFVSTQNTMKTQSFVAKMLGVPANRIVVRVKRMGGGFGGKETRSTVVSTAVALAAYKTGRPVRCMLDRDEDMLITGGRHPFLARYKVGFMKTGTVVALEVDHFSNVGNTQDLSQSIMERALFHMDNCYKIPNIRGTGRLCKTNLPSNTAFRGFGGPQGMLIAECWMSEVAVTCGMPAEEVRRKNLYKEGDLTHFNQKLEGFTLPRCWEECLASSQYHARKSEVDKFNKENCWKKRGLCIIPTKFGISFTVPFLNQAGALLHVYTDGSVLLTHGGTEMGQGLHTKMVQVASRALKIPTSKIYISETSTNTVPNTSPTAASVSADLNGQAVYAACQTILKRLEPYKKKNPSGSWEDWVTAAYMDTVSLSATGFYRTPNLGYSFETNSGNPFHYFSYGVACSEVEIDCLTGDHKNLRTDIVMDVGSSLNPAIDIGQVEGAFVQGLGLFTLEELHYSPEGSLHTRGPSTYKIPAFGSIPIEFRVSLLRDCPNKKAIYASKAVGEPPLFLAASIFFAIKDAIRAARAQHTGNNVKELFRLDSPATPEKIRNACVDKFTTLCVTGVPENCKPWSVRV

O=c1c(O)c(-c2ccc(O)c(O)c2)oc2cc(O)cc(O)c12 [QUERCETIN]
inhibition at 125 µM [1]: 72%
inhibition at 25 µM [2]: 31%
viability at 50 µM [3]: 101%
inhibition at 25 µM [4]: 19%
inhibition at 50 µM [5]: 28%
